Hits are enriched below; roughly 3.4% of the tested compounds scored in any of these assays.
TAAR1 antag – antagonists of human TAAR1. Q96RJ0. CHO RD-HGA16 TAAR1, Fluo-8 calcium fluorescence, antagonist. inhibition, % at 3 µM. actives 1.5% (n = 360,000). AID 624466;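 active = inhibition above a per-plate cutoff, the mean inhibition of test compounds on that plate plus 3 SD, cut at about 49% in these data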;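 note: 0% = DMSO plus EC80 beta-PEA response and 100% = DMSO alone without agonist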
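Material: CHO RD-HGA16 cells bearing hTAAR1; compound dosing: one-point dosing, 3 µM nominal final; schedule: dye loading 75 min at 37 °C, then 30 min room temperature; measured by: calcium fluorescence with Fluo-8; control set: vehicle and agonist controls; replication: n of 1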
CHRM1 PAM – human CHRM1 positive allosteric modulation; P11229; CHO-K1 hM1, Fluo-8 calcium fluorescence, ACh EC20; 0% = ACh EC20, 100% = maximal ACh; activation, % at 3 µM; actives 0.088% (n = 360,000); AID 588819; in the data active = activation above about 19%, passing the limit was not always enough
Target sequence (P11229 whole entry, looked up): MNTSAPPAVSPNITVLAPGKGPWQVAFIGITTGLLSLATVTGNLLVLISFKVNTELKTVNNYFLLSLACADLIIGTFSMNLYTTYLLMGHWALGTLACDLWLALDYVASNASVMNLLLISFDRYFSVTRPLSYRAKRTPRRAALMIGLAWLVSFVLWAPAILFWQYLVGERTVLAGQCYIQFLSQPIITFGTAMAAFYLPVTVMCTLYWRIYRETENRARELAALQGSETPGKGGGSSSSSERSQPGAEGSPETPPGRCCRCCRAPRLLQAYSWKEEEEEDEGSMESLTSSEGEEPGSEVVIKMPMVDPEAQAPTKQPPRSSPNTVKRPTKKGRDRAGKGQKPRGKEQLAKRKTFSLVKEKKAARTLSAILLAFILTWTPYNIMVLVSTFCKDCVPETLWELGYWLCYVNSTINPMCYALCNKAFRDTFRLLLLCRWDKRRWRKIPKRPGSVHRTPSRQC
M1 antag – blocks human M1 muscarinic receptor; CHO-K1 hM1, Fluo-8 calcium fluorescence, ACh EC80 antagonist; inhibition, % at 3 µM; actives 1.3% (n = 360,000); AID 588852;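 active = percent inhibition above its own plate's cutoff, namely the mean of that plate's compound wells plus 3 SD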;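 note: peak over basal fluorescence ratio during 140 s after agonist addition; 0% = ACh EC80 plus DMSO and 100% = DMSO alone without agonist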
M1 ag – agonists of human M1 muscarinic receptor. P11229. CHO-K1 hM1, Fluo-8 calcium fluorescence, agonist mode; 0% DMSO, 100% acetylcholine EC100. activation, % at 3 µM. actives 0.33% (n = 360,000). AID 588814;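 active = activation above the run's mean compound activation plus 3 SD, cut at about 16% in these data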;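 note: peak over basal fluorescence ratio within a 140 s kinetic read after compound addition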
TAAR1 agonist – human TAAR1 agonism | Q96RJ0 | CHO RD-HGA16 TAAR1, Fluo-8 calcium fluorescence; vehicle wells 0%, saturating PEA agonist 100% | activation, % at 3 µM | actives 0.99% (n = 360,000) | AID 624467;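 active = activation above the mean activation of all test compounds in the run plus 3 SD, cut at about 38% in these data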
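test system = CHO RD-HGA16 cells carrying human TAAR1 plus Gα16 | schedule = 17-24 h seeding, 75 min 37 °C dye, 30 min RT | compound dosing = 3 µM single concentration | control set = DMSO and PEA EC100 | replicates = n 1 | signal = Fluo-8 fluorescence, 5 s baseline then 140 s kinetic read | measure = percent activation vs PEA EC100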
TAAR1 ag conf – human TAAR1 agonism, confirmed; CHO RD-HGA16 TAAR1, Fluo-8 calcium fluorescence; scaled: DMSO 0%, maximal phenethylamine 100%; shares compounds with TAAR1 agonist; actives 82% (n = 2,400); activation, % at 3 µM;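 active = activation above a cutoff set at the run's mean compound activation plus 3 SD, cut at about 39% in these data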
Ga16 ag counter – counter-screen for TAAR1 agonists: nonselective agonists in parental cells. shares compounds with TAAR1 agonist. CHO-Ga16 parental, Fluo-8 calcium fluorescence; normalized to maximal ATP response, DMSO zero. activation, % at 3 µM. actives 50% (n = 2,400). AID 651787;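 active = activation above the run cutoff, the mean activation over all tested wells plus 3 SD, cut at about 12% in these data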;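 note: 0% = DMSO wells and 100% = maximal ATP response on the peak over basal ratio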
TAAR1 desensitize – TAAR1 response desensitization, agonist counter-screen; shares compounds with TAAR1 agonist; CHO RD-HGA16 hTAAR1, Fluo-8 calcium, beta-PEA response inhibition; inhibition, % at 3 µM; actives 46% (n = 2,400); AID 651951;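 active = inhibition above the run cutoff, the mean inhibition of all test compounds plus 3 SD, cut at about 49% in these data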;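 note: beta-PEA stimulus applied at its EC80; loss of beta-PEA calcium signal after compound pretreatment read as receptor desensitization; 0% = DMSO with beta-PEA at EC80 and 100% = DMSO alone without agonist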
Ga16 antag count – counter-screen for TAAR1 agonists: nonselective Ga16 antagonists. shares compounds with TAAR1 agonist. CHO-Ga16 ATP-induced calcium, Fluo-8 fluorescence. inhibition, % at 3 µM. actives 39% (n = 2,400);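 active = inhibition above the plate's mean compound inhibition plus 3 SD, computed per plate, cut at about 22% in these data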;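 note: 0% = EC80 ATP with DMSO and 100% = DMSO wells without ATP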
Numbers without * were called inactive.

What do the screens show for `CNC[C@H](CC1CCCCC1)NC[C@H](Cc1ccccc1)NCCC12CC3CC(CC(C3)C1)C2`?
TAAR1 antag: 37; CHRM1 PAM: 8; M1 antag: -3; M1 ag: 6; TAAR1 agonist: 56*; TAAR1 ag conf: 94*; Ga16 ag counter: 81*; TAAR1 desensitize: 81*; Ga16 antag count: 89*

How did Cc1ccc(/C=N/NC(=O)c2c(C)nc3ccc(Cl)cn23)cc1 do in these assays?
TAAR1 antag: -4; TAAR1 agonist: 0

What do the screens show for `CCN1CCc2c(sc(NC(=O)Nc3ccc(Cl)c(Cl)c3)c2C(N)=O)C1`?
TAAR1 antag: 102*; CHRM1 PAM: -19; M1 antag: 63*; M1 ag: 114*; TAAR1 agonist: 178*; TAAR1 ag conf: 164*; Ga16 ag counter: 177*; TAAR1 desensitize: 90*; Ga16 antag count: 88*

Results for CCCN1CCCCC(NC(=O)c2ccc(C)cc2C)C1=O (stereo unspecified) ?
TAAR1 antag: -8; TAAR1 agonist: 4

How did O=C(O)COc1ccc(Cl)cc1C1CCCCC1 do in these assays?
TAAR1 antag: -5; CHRM1 PAM: 12; M1 antag: -16; M1 ag: -4; TAAR1 agonist: 1

What do the screens show for `CCCNC(=O)c1ccc(CN2CCc3ccccc3C2)cc1`?
TAAR1 antag: 6; CHRM1 PAM: -16; M1 antag: -6; M1 ag: -8; TAAR1 agonist: 6

Results for Cc1ccc(-n2c(C)cc(/C=N/NC(=O)c3ccncc3)c2C)cc1 ?
TAAR1 antag: -2; CHRM1 PAM: 5; M1 antag: 3; M1 ag: 1; TAAR1 agonist: 7

What do the screens show for `Cc1cc(OCC(=O)NNC(=S)NC(=O)c2cccs2)ccc1Cl`?
TAAR1 antag: 65*; CHRM1 PAM: 14; M1 antag: -14; M1 ag: -3; TAAR1 agonist: 103*; TAAR1 ag conf: 77*; Ga16 ag counter: 76*; TAAR1 desensitize: 58*; Ga16 antag count: 54*

What do the screens show for `CCCc1cnc(Nc2nc(C(N)Cc3ccc(C(F)(F)F)cc3)cs2)nc1` (stereo unspecified)?
TAAR1 antag: 34; CHRM1 PAM: 4; M1 antag: 14; M1 ag: 18*; TAAR1 agonist: 68*; TAAR1 ag conf: 80*; Ga16 ag counter: 63*; TAAR1 desensitize: 54*; Ga16 antag count: 59*

Results for NCCc1nc(-c2ccccc2)cs1 ?
TAAR1 antag: 4; CHRM1 PAM: 9; M1 antag: -5; M1 ag: -6; TAAR1 agonist: 56*; TAAR1 ag conf: 73*; Ga16 ag counter: 0; TAAR1 desensitize: 61*; Ga16 antag count: 11

What do the screens show for `CCOc1ccc(-c2cc(C(=O)N/N=C/c3cccnc3)c3ccccc3n2)cc1`?
TAAR1 antag: 42; CHRM1 PAM: -4; M1 antag: -5; M1 ag: 7; TAAR1 agonist: 9

How did CCc1ccccc1NC(=O)N1CCc2ccccc2C1 do in these assays?
TAAR1 antag: 55*; CHRM1 PAM: 4; M1 antag: -3; M1 ag: 1; TAAR1 agonist: 80*; TAAR1 ag conf: 96*; Ga16 ag counter: 4; TAAR1 desensitize: 82*; Ga16 antag count: 2

What do the screens show for `C[C@H](O)[C@@H]1C(=O)N2CCc3c([nH]c4c(-c5ccccc5)cccc34)[C@@H]2C[C@@H]1N(C)C(=S)NCCc1ccccc1`?
TAAR1 antag: -14; TAAR1 agonist: 19

How did CCn1cc(CCC(=O)Nc2ccc(Oc3cccnc3)cc2)c2ccccc21 do in these assays?
TAAR1 antag: 23; TAAR1 agonist: 0

What do the screens show for `O=C(COC(=O)/C=C/c1cccc(F)c1)NC1CCCCCC1`?
TAAR1 antag: 54*; CHRM1 PAM: 2; M1 antag: -4; M1 ag: -1; TAAR1 agonist: 64*; TAAR1 ag conf: 88*; Ga16 ag counter: 38*; TAAR1 desensitize: 72*; Ga16 antag count: 19

How did CC1=CC(C)(C)N(C(=O)c2ccc(F)cc2)c2cc3c(cc21)OCO3 do in these assays?
TAAR1 antag: 37; CHRM1 PAM: 8; M1 antag: 10; M1 ag: 18*; TAAR1 agonist: 59*; TAAR1 ag conf: 62*; Ga16 ag counter: 41*; TAAR1 desensitize: 46; Ga16 antag count: 34*

Results for Cc1cc(C)nc(SCc2nnc(SCC(=O)Nc3nc(-c4ccccc4)cs3)n2C)n1 ?
TAAR1 antag: 4; CHRM1 PAM: 4; M1 antag: -22; M1 ag: 0; TAAR1 agonist: 25

What do the screens show for `COc1ccc(Cc2nnc(NC(=O)CSc3ccc(Cl)cc3)s2)cc1OC`?
TAAR1 antag: 35; TAAR1 agonist: 87*; TAAR1 ag conf: 75*; Ga16 ag counter: 42*; TAAR1 desensitize: 36; Ga16 antag count: 20

Results for CC1CCN(C(=O)c2ncn3c2C(=O)N[C@H](C)C3)CC1 ?
TAAR1 antag: 7; TAAR1 agonist: 0

How did CC1CCN(CCOc2cccc(Br)c2)CC1 do in these assays?
TAAR1 antag: -30; CHRM1 PAM: -5; M1 antag: 9; M1 ag: -9; TAAR1 agonist: 2

How did O=C(O)CCCC(=O)Nc1ccc(Oc2ncnc3cc(Cl)ccc23)nc1 do in these assays?
TAAR1 antag: -16; CHRM1 PAM: 3; M1 antag: -7; M1 ag: -2; TAAR1 agonist: 1
